Only some compounds are listed: those with a hit (about 2.2% of all), similar ones and a draw of the others.
C2C12 statin: suppressors of statin myotoxicity in C2C12 myotubes, primary screen, cell-based, single point, plate reader. C2C12 myotubes + simvastatin, ATP luminescence, 48 h; scaled: DMSO 0, geranylgeraniol control 100. rescue of ATP level, % at 7.49 µM. hit rate 0.78% among 330,000. AID 602340, 2012;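 active = mean ATP rescue above about 67%, or every replicate alone reaching that limit, limit read from the data, passing the limit was not always enough; inconclusive = no clear call, values can overlap the other calls; inactive = mean under the limit and some replicate under it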;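 also: myotubes were challenged with 10 µM simvastatin during compound exposure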
DENV2 CPE rescue: inhibitors of DENV2 cytopathic effect, primary screen, cell-based, plate reader, single concentration. DENV2-infected cells, cytopathic effect rescue. CPE inhibition, % at 9.99 µM. hit rate 1.7% among 350,000. AID 651640, 2012; in the data active = CPE inhibition above about 20%, passing the limit was not always enough; inconclusive = no clear call, values can overlap the other calls; tested in BHK-21 cells;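 also: 0% = median of neutral control wells and 100% = median of positive control wells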
E-selectin induc: E-selectin induction in HUVECs, primary screen, imaging, HUVEC, immunofluorescence imaging, single point; P16581; normalized: neutral wells 0, TNF-alpha wells 100; activation, % at 7.58 µM; hit rate 0.37% among 260,000;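 active = mean E-selectin-positive cell signal at least 10% of the positive control, reached in at least 60% of replicates, without over 20% cell loss; inconclusive = no rule given, readout overlaps actives, possibly toxicity-flagged; inactive = the rest, including those meeting only one limit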
Target sequence (P16581 whole entry, looked up): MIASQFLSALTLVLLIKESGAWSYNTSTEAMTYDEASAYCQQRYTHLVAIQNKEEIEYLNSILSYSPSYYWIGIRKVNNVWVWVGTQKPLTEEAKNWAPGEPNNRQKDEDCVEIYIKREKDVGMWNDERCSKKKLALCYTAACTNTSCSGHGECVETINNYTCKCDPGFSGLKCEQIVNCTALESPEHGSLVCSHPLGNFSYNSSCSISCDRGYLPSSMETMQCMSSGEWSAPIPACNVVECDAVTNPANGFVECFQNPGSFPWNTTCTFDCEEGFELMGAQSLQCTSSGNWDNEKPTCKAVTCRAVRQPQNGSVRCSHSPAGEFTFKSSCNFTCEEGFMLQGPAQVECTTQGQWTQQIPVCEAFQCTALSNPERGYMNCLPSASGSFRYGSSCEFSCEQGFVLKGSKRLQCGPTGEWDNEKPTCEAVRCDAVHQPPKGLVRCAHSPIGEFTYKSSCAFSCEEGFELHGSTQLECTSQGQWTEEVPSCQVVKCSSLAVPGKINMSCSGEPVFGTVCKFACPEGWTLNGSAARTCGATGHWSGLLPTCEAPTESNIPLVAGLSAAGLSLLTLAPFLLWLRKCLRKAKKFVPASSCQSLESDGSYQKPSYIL
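Assay system: HUVEC primary endothelial cells. Input: 3,000 HUVEC seeded per well. Doses: one compound dose added by pin transfer. Read-out basis: % PE-positive cells. Benchmarks: TNF-alpha high, DMSO low. Detection: immunofluorescence imaging. Buffer or medium: EGM-2, gelatin.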
The depositor's hits bear a star; u = inconclusive; x = no result given; ! = not confirmed by another sample.

SMILES	C2C12 statin	DENV2 CPE rescue	E-selectin induc
CCCNC(=O)N1CC2(C1)[C@H](c1ccccc1)[C@H](CO)N2C(=O)c1ccncc1	x	9	0
C[C@H]1CN([C@@H](C)CO)C(=O)c2cccc(NC(=O)C3CCCCC3)c2O[C@@H]1CN(C)Cc1ccc(C(=O)Nc2ccccc2N)cc1	-9	80*	0
CCOc1ccc(/C=C2\SC(=S)N(CCC(=O)Nc3ccc(C(=O)O)cc3)C2=O)cc1	-3	10	x
CO[C@H]1CN(C)C(=O)c2ccc(NC(=O)C3CCC3)cc2OC[C@@H](C)NC[C@@H]1C	-7	-4	0
Cc1ccc(SC(=O)c2c(C)noc2-c2cc(C)on2)cc1	x	41*	2
O=C(Nc1ccc(N2CCN(C(=O)c3ccccc3)CC2)cc1)c1ccc([N+](=O)[O-])o1	x	-6	x
COc1ccc(NC(=O)Nc2cccc3c2O[C@@H](CN(C)C(=O)Nc2ccc(F)cc2)[C@H](C)CN([C@H](C)CO)C3=O)cc1	11	-2	-3
COc1ccc(NC(=O)N2CCCCN3[C@H](CO)[C@@H](c4ccc(C#CCC(C)C)cc4)[C@@H]3C2)cc1	4	-25	0
O=C(C[C@H]1CC[C@@H]2[C@H](COC[C@H](O)CN2C(=O)C2CCCC2)O1)NCc1ccncc1	-4	30*	0
CN(Cc1cccc([N+](=O)[O-])c1)Cc1cccc2ccccc12	-2	5	0
Cc1ccc(S(=O)(=O)N(C)C[C@H]2OCCCC[C@@H](C)Oc3ccc(NS(C)(=O)=O)cc3C(=O)N([C@@H](C)CO)C[C@@H]2C)cc1	x	-9	0
C[C@@H]1CN([C@H](C)CO)C(=O)Cc2cc(NC(=O)C3CC3)ccc2O[C@H]1CN(C)C(=O)NC1CCCCC1	4	7	0
Cc1noc(C)c1S(=O)(=O)N(C)C[C@H]1Oc2ccc(NC(=O)Nc3ccc(F)cc3)cc2CC(=O)N([C@H](C)CO)C[C@@H]1C	-9	3	64*
O=C1C(Cl)=C(Nc2ccc(O)cc2)C(=O)c2ccccc21	x	8	0
O=C(Nc1ccccc1)Nc1ccc2c(c1)[C@H]1C[C@H](CC(=O)N3CCCCC3)O[C@H](CO)[C@H]1O2	5	2	0
COc1ccccc1P(=O)(Cc1ccccc1[N+](=O)[O-])c1ccccc1 (centres undefined)	x	4	59*
Cc1nn(Cc2ccc(Cl)cc2)c(C)c1NC(=O)c1ccc([N+](=O)[O-])cc1	x	34*	x
Cc1cc(N2CCN(S(=O)(=O)Cc3ccccc3)CC2)n2ncnc2n1	4	x	x
C[C@@H]1CN([C@H](C)CO)C(=O)c2cc(C#CCN(C)C)cnc2O[C@H]1CN(C)C	-15	-1	0
C[C@@H]1CCCCO[C@@H](CN(C)C(=O)Nc2ccc(F)cc2)[C@H](C)CN([C@H](C)CO)C(=O)c2cc(NC(=O)Nc3ccc(F)cc3)ccc2O1	x	65*	x
C=CCn1c(-c2cccnc2Cl)nc2cc(Cl)c(Cl)cc21	23	x	x
CCC(=O)N[C@H]1C=C[C@H](CC(=O)NCC2CC2)O[C@@H]1CO	x	2	0
COc1ccc(S(=O)(=O)N(C)C[C@H]2OCCCC[C@@H](C)Oc3ccc(NS(=O)(=O)c4cccs4)cc3C(=O)N([C@@H](C)CO)C[C@H]2C)cc1	x	23*	1
CC1CCCC(NC(=O)COC(=O)c2ccccc2Sc2ccccc2C#N)C1C (centres undefined)	x	57*	x
COc1ccc(NC(=O)N(C)C[C@H]2OCCCC[C@@H](C)Oc3ccc(NC(=O)CCC(F)(F)F)cc3C(=O)N([C@@H](C)CO)C[C@H]2C)cc1	-7	21*	0
SMILES	C2C12 statin	DENV2 CPE rescue	E-selectin induc
COCC#Cc1cnc2c(c1)C(=O)N([C@H](C)CO)C[C@@H](C)[C@H](CN(C)C(=O)CCN1CCCCC1)O2	-13	-4	0
COc1ccc(S(=O)(=O)Nc2ccc3c(c2)C(=O)N([C@@H](C)CO)C[C@H](C)[C@@H](CN(C)C(=O)Nc2ccc(C(F)(F)F)cc2)OCCCC[C@H](C)O3)cc1	x	106*	0
CCC(=O)N1[C@H](CO)[C@H]2c3ccccc3N(S(=O)(=O)c3ccccc3C)C[C@H]21	19	-7	0
COCC(=O)N[C@H]1C=C[C@@H](CC(=O)N2CCCCC2)O[C@@H]1CO	-13	-1	0
CCCCCc1c(-c2ccc(OC)cc2)ncn1CCc1ccccc1OC	x	-7	0
C[C@H](CO)N1C[C@H](C)[C@H](CN(C)S(=O)(=O)c2ccc(F)cc2)Oc2ccc(NC(=O)Nc3ccc4c(c3)OCO4)cc2C1=O	-43	-5	-16
COc1ccc(-n2c(=O)/c(=C\c3cccs3)s/c2=C(/C#N)C(=O)NCCN2CCOCC2)cc1	4	-2	0
CO[C@@H]1CN(C)C(=O)c2cc(NC(=O)C3CCCCC3)ccc2OC[C@@H](C)NC[C@@H]1C	-11	4	0
CC(C)NC(=O)Nc1ccc2c(c1)C(=O)N([C@H](C)CO)C[C@@H](C)[C@H](CN(C)Cc1ccc(C(F)(F)F)cc1)O2	-3	7	22
O=c1[nH]c2cc(Cl)c(Cl)cc2o1	0	3	2
CCOC(=O)N/N=C/c1cc(C)n(-c2ccccc2)c1C	-4	1	x
CC(C)C12CN3CC(C(C)C)(CN(C1)C3c1ccccc1O)C2=O (centres undefined)	11	x	0
O=C(NC1CCCC1)C(c1ccc(F)cc1)N(C(=O)c1csnn1)c1ccccc1 (centres undefined)	-13	-4	36*
C[C@@H]1CN([C@H](C)CO)C(=O)Cc2cc(NC(=O)NC3CCCCC3)ccc2O[C@@H]1CN(C)CC1CC1	11	-7	-2
COc1ccc(Cl)cc1-c1cc(C(=O)N[C@H](C)c2ccccc2)[nH]n1	5	74*	0
COc1ccc(CN2C[C@H](O)COC[C@H]3O[C@H](CC(=O)NCc4ccccc4Cl)CC[C@@H]32)cc1	37	-1	0
Cc1noc(C)c1NC(=O)Nc1ccc2c(c1)CC(=O)N([C@@H](C)CO)C[C@@H](C)[C@H](CN(C)CC1CCCCC1)O2	-14	-2	0
C[C@@H]1CN([C@@H](C)CO)C(=O)c2cc(C3=CCCCC3)cnc2O[C@H]1CN(C)C(=O)Nc1cccc(F)c1	2	30*!	0
COc1ccc(S(=O)(=O)N(C)C[C@@H]2OCc3cnnn3CCCC(=O)N([C@@H](C)CO)C[C@H]2C)cc1	7	28*!	0
Cc1noc(C)c1S(=O)(=O)Nc1ccc2c(c1)C(=O)N([C@H](C)CO)C[C@H](C)[C@H](CN(C)C(=O)NC1CCCCC1)O2	-32	-1	0
O=C(Cn1ccc(NC(=O)OCc2ccccc2)nc1=O)NCCN1CCOCC1	11	13	0

Bioassay records deposited in PubChem BioAssay by Broad Institute.
